Compound activity deposited in PubChem BioAssay by several laboratories.
This is one part of a sample in which hits are shown more often than they occur.
PolyA inhibitor – blocks polyadenylation in yeast reporter cells. 300,000 tested, 0.02% active. activity score, % at 12 µM. S. cerevisiae SKY197-pL101 polyadenylation reporter, beta-gal luminescence; efflux-impaired pdr1/pdr3 knockout yeast; score 100 = 6 SD above DMSO;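 active = lowest replicate activity score at least 50, where 100 means six control SD above control mean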;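 note: yeast exposed to compound for 9 h at 30 °C; higher score means more reporter readthrough which indicates perturbed polyadenylation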
Calb FLC – affects C. albicans growth with fluconazole. C. albicans CaCi-2 (fluconazole-resistant clinical isolate) + fluconazole, Alamar Blue growth, 48 h. growth inhibition, % (concentration not given with the values). 300,000 tested, 0.57% active. AID 1979;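 active = growth inhibition above about 58% in most replicates, limit read from the data, passing the limit was not always enough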;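 note: all wells also contain fluconazole at 8 µg/ml as a sub-toxic cotreatment; 0% = median of DMSO wells and 100% = median of geldanamycin control wells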
NALP1 inh – NALP1 inhibition | S. cerevisiae NALP1/ASC/caspase-1 growth, X-gal OD620, 72 h | inhibition, % at 10 µM | 280,000 tested, 0.61% active | AID 2071; in the data active = inhibition mostly above about 24%, no sharp cut-off; inactive = mostly below about 32%
NALP3 yeast inh – blocks the NALP3 inflammasome reconstituted in yeast; Yeast reconstituted NLRP3/ASC/caspase-1, beta-gal luminescence, 24 h; inhibition, % at 10 µM; 330,000 tested, 0.39% active;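 active = inhibition of 50% or more; inactive = inhibition below 50%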;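 note: plate controls were induced DMSO wells for no effect and uninduced yeast grown without galactose for full effect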
L major viab – inhibitors of Leishmania major promastigote growth; inhibition, % at 10 µM; AID 1063; Leishmania major promastigotes, resazurin fluorescence viability; 200,000 tested, 9% active; in the data active = inhibition above about 50%;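 note: promastigotes grown with compound for 44 hours at 28 °C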
T cruzi repl – T. cruzi replication inhibition; 300,000 tested, 1.4% active; AID 1885; inhibition, % (test concentration not listed); T. cruzi beta-gal in NIH3T3, luminescence, 90 h;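 active = mean inhibition across valid replicates above about 55%, limit read from the data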;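 note: signal also drops with host cell toxicity which is not excluded here; 0% = plate median of DMSO wells and 100% = zero luminescence signal; higher percent means less beta-gal luminescence so fewer parasites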
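assay system = mouse NIH/3T3 fibroblasts infected with β-gal-expressing T. cruzi Tulahuen C4 | input = 5,000 NIH/3T3 host cells per well | buffer or medium = DMEM plus 2% FBS | timing = 3 h host attachment, then at least 90 h co-culture | measured by = GalScreen luminescence, 60 min | evaluation = luminescence reflecting intracellular parasite burden, expressed as percent inhibition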
An asterisk follows results filed as active; ? = inconclusive; / = no result given.

SMILES	PolyA inhibitor	Calb FLC	NALP1 inh	NALP3 yeast inh	L major viab	T cruzi repl
O=C(/C=C/c1ccc(Cl)c([N+](=O)[O-])c1)Nc1ccc(N2CCCC2)cc1	-4	-4	4	7	67*	10
Cc1cccc(-c2ncc(CN3CCN(C4CCCC4)C(CCO)C3)cn2)c1 (configuration not stated)	5	-1	15	4	64*	21
COc1ccc(NC(=O)CCNS(=O)(=O)c2ccc(Cl)c([N+](=O)[O-])c2)cc1S(N)(=O)=O	-6	3	19	3	/	-8
Cc1cc2nc(-c3ccc(SCc4ccccn4)nc3)[nH]c2cc1C	-11	12	-2	-2	64*	-10
COc1cc(OC)c(CN2CCC(Cc3ccccc3)CC2)cc1Br	11	-9	-32	30	/	29
Cc1ccccc1C(=O)O/N=C(\N)Cc1cccs1	17	10	15	23	/	51
Cc1ccc(Cl)cc1N(Cc1ccc(C(=O)NCc2cccnc2)cc1)S(=O)(=O)c1ccccc1	/	1	22	11	83*	-2
COC(=O)c1ccc(-n2c(C)cc(C(=O)CSc3ccc(NC(C)=O)cc3)c2C)cc1	-1	4	32	18	31	-1
O=C(N/N=C/c1ccc([N+](=O)[O-])cc1)c1ccc(COc2ccccc2-c2ccccc2)cc1	7	-4	13	16	90*	61*
Cc1ccnc(Sc2ccc([N+](=O)[O-])cc2[N+](=O)[O-])n1	-1	98*	-15	16	100*	29
CCOC(=O)c1ccc(Nc2ncnc3ccc(C)cc23)cc1	-27	3	11	23	15	21
CC(NC(=O)COC(=O)CCc1ccccc1)c1ccccc1 (configuration not stated)	1	-2	23	13	42	-5
CCOc1cc(-c2nc(-c3ccc(C)nc3OC)no2)cc(OCC)c1OCC	-13	-9	27*	/	-2	-15
O=C(c1cccc(Cl)c1)N1CCC(N2CCC(C(=O)N3CCOCC3)CC2)CC1	6	26	-2	-7	42	-4
O=[N+]([O-])c1ccc(/C=C/C2=NN(c3ccccc3)C(c3ccco3)C2)o1 (configuration not stated)	-3	-3	-6	/	42	61*
COc1ccc(C2c3ccc4ccccc4c3Oc3ncn(CCN(C)C)c(=N)c32)cc1 (configuration not stated)	-2	25	15	20	/	59*
CCOC(=O)c1c(NC(=O)CSc2ncccn2)sc2c1CCN(Cc1ccccc1)C2	4	6	31	/	99*	56*
CCc1cccc(C)c1NC(=O)CN(C)Cc1cccc(F)c1	-11	1	25	13	1	-11
O=C(NCCc1c[nH]c2ccccc12)C(=O)NCC1OCCN1S(=O)(=O)c1ccc(F)cc1 (configuration not stated)	-1	-2	29	10	11	-25
Cc1c(C)n(CC(O)CN2CCCCCC2)c2ccccc12 (configuration not stated)	-10	-2	0	0	99*	20
O=C(Oc1cccc(NC(=O)c2cccs2)c1)c1cccc(S(=O)(=O)N2CCCC2)c1	-13	2	8	11	62*	2
COCc1ccc(CN2CCCC(CCC(=O)NCc3cccc(OC)c3)C2)o1 (configuration not stated)	-15	-10	3	14	28	59*
CC(=O)Nc1ccc(S(=O)(=O)N(C)CC(=O)OCC(=O)N2CCCCCC2)cc1	-16	-6	5	12	/	1
COc1ccccc1NC(=O)Nc1nc(CC(=O)Nc2ccc(N(C)C)cc2)cs1	-7	1	/	17	/	49
O=C1C(NS(=O)(=O)c2ccc(Cl)cc2)=C(N2CCCCC2)C(=O)c2ccccc21	-6	12	36	13	89*	2
SMILES	PolyA inhibitor	Calb FLC	NALP1 inh	NALP3 yeast inh	L major viab	T cruzi repl
CCCCOC(=O)Nc1cccc(Cl)c1C	-1	-7	-2	-12	-6	-3
CCCCC(C(=O)NC1CCCC1)N(C(=O)c1snc(C(N)=O)c1N)c1ccc(F)cc1 (configuration not stated)	-4	14	12	24	/	19
CCCCOc1ccc(C(=O)OC2CC(C)N(C)CC2C)cc1 (configuration not stated)	-12	8	19	31	98*	48
O=C(/C=C/c1ccccc1Cl)c1ccc(O)cc1	-13	4	20	30	/	-10
CCCN1CCN(C(=O)CCS(=O)(=O)c2cc3c(cc2Cl)NC(=O)CO3)CC1	-5	6	9	13	/	-4
COC(=O)Cn1cnc2c(nnn2-c2cccc(OC)c2)c1=O	2	3	2	10	/	0
CN(C)S(=O)(=O)c1ccc(C(=O)Nc2nnc(SCc3ccccc3)s2)cc1	5	17	28	4	-5	-3
CCOC(=O)C1=C(C)NC(SCC(=O)OC)=C(C#N)C1c1ccc(C(=O)OC)cc1 (configuration not stated)	-25	34	-1	12	2	16
O=C(CCC(=O)N1CCN(S(=O)(=O)c2ccc(Cl)cc2)CC1)Nc1ccc2ccccc2c1	10	-7	35	-3	81*	-26
Cc1oc(-c2cccc(Cl)c2)nc1CN1CCCC(C(=O)NCCCN2CCOCC2)C1 (configuration not stated)	10	-4	12	7	101*	63*
COc1cc(NC(=O)COC(=O)/C=C/c2c(C)nn(-c3ccc(F)cc3)c2Cl)cc(OC)c1	0	-17	9	-7	64*	60*
COc1cc(/C=C2/SC(=S)N(CC(=O)O)C2=O)ccc1OCC(=O)Nc1ccc(C)c(C)c1	-4	-11	10	16	/	-10
C=CCn1c(SCc2cccc3ccccc23)nnc1-c1cccnc1	1	16	8	6	50*	1
CCOC(=O)N1CCN(C(=O)CSCc2ccccc2)CC1	-4	38	24	25	51*	-11
CCOC(=O)C(Cc1ccc(O)cc1)NC(=O)CNC(=O)C(CC(C)C)NC(=O)OC(C)(C)C (configuration not stated)	4	8	0	13	57*	-31
COc1ccc2c(c1)c(CC(=O)Nc1ccc(C)cc1)c(C)n2C(=O)c1ccc(Cl)cc1	-6	10	1	17	35	56*
Cc1cc(C)n(-c2ccc(Cl)c(C(=O)Nc3ccc(OC(F)(F)F)cc3)n2)n1	?	3	11	10	-1	5
Cc1ccc(C)n1NC(=O)c1cccc(Cl)c1	-9	-5	-5	16	92*	10
c1ccc2c(c1)[nH]c1c(N3CCCC3)ncnc12	35	11	11	13	58*	15
COc1ccc(Br)cc1/C=C/C(=O)Nc1ccc2ccccc2c1	-9	5	32	16	5	41
Cc1ccc(S(=O)(=O)NC(C)(C)CSc2ccccn2)cc1	-12	-18	33	-2	-1	10
CCC(c1nnnn1C1CCCC1)N(Cc1cccs1)Cc1cc2cc(C)ccc2[nH]c1=O (configuration not stated)	-5	?	6	12	63*	4
CCOc1ccc(C(=O)NNC2CC(=O)N(CCc3ccccc3)C2=O)cc1OC (configuration not stated)	13	3	12	11	63*	-9
